CYP2C9 inh = inhibitors of human CYP2C9; 96,000 compounds, 20% hits; AID 777; CYP2C9 Supersomes, luciferin-H conversion, luminescence; inhibition, % at 5 µM;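 active = blocking of liver enzyme CYP2C9 beyond about 50% at 5 µM, limit read from the data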
Target sequence (P11712 whole entry, looked up): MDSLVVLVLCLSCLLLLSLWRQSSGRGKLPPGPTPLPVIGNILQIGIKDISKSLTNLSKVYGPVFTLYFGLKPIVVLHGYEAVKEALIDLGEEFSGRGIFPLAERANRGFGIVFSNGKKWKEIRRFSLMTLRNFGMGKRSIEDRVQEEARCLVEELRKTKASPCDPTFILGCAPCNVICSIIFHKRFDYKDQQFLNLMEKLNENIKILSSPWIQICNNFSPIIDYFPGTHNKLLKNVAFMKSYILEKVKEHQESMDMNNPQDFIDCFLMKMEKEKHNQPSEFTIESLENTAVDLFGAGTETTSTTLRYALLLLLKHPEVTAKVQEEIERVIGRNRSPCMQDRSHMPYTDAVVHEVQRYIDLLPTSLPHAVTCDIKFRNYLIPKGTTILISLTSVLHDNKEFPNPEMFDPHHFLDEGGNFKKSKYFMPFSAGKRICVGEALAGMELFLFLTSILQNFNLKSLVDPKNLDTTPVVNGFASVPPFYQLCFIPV
Ecoli WT expand = growth inhibitors of E. coli BW25113 wild type; OD600 absorbance; growth inhibition, % at 100 µM; 98,000 compounds, 0.15% hits; AID 710;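 active = growth inhibition above about 50% at one test dose, limit read from the data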;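 note: growth measured after 20 h incubation at 37 °C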
tolC growth inh = blocks growth of E. coli BW25113 tolC mutant | OD615 | growth inhibition, % at 10 µM (by protocol) | 65,000 compounds, 2.2% hits | AID 573;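 active = growth inhibition at or above a cutoff equal to the mean over every tested compound plus 3 SD, cut at about 60% in these data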;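 note: growth measured after 20 h incubation at 37 °C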
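Doses: one dose of 10 µM final / Material: E. coli BW25113 ΔtolC::kan, tolC deletion mutant strain / Buffer or medium: LB with kanamycin 50 µg/mL / Evaluation: percent growth inhibition / Detection: optical density read at 615 nm / Incubation: 37 °C, 20 h exposure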
CYP2C9 act = activators of human CYP2C9; P11712; recombinant CYP2C9, luciferin-H conversion, luminescence; stronger effect = higher value; factor 1 = untreated enzyme, 0 = blocked; activation factor at 5 µM; 96,000 compounds, 1.4% hits; AID 1024;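 active = activation factor of 2 or more for CYP2C9 at a 5 µM dose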;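 note: 0 = sulfaphenazole-blocked wells and 1 = vehicle-only wells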
CYP2C19 inh = inhibitors of human CYP2C19 | P33261 | CYP2C19 Supersomes, luciferin-H EGE luminescence, 30 min | inhibition, % at 5 µM | 96,000 compounds, 21% hits | AID 778;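 active = CYP2C19 inhibition above a set limit at 5 µM in the primary screen, cut at about 50% in these data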;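 note: plate controls were negative control wells for no effect and 2.5 mM tranylcypromine positive control for full effect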
CYP2C19 activ = increases human CYP2C19 enzyme activity | P33261 | activation factor at 5 µM | AID 1025 | recombinant CYP2C19, luciferin-H EGE luminescence; stronger effect = higher value; 0 = fully inhibited enzyme, 1 = untreated enzyme | 96,000 tested, under 10 active;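 active = activation factor of at least 2 at 5 µM in the primary screen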;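 note: 0 = wells with 2.5 mM tranylcypromine and 1 = vehicle-only wells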
Active calls of the source: *; x = no result shown. Most compounds without a hit are left out; they make up all but 29% or so of the library.

SMILES | CYP2C9 inh | Ecoli WT expand | tolC growth inh | CYP2C9 act | CYP2C19 inh | CYP2C19 activ
Cc1cccc(NC(=O)CSc2nnc(C)n2Cc2ccccc2)c1 | -5 | 2 | x | 1 | 59* | 0.4
CCOc1ccccc1OCC(=O)Nc1nnc(C)s1 | 6 | 15 | 1 | 0.9 | -5 | 1.1
CCN(CC)C(=O)N1CCN(S(=O)(=O)c2ccc(C)cc2)CC1 | -38 | 1 | x | 1.4 | 30 | 0.7
Cc1ccc(/C=C/c2ccc(=O)n(Cc3ccc(Cl)cc3Cl)n2)cc1 | 48 | -19 | x | 0.5 | 22 | 0.8
Cc1nc(N)nc(OCC(F)(F)C(F)F)c1Br | 21 | 27 | x | 0.8 | 19 | 0.8
CCc1ccc(N2CCCn3c2nc2c3c(=O)n(CCN3CCOCC3)c(=O)n2C)cc1 | 7 | x | -15 | 0.9 | 7 | 0.9
O=S(=O)(c1ccc(S(=O)(=O)N2CCCC2)cc1)N1CCCCCC1 | 8 | -9 | -26 | 0.9 | 19 | 0.8
O=C(NCC1CCCCC1)C1CCN(C(=O)NC2CCCCC2)CC1 | 37 | 5 | -15 | 0.6 | 20 | 0.8
O=C(CCCSc1nnnn1-c1ccccc1)c1ccc(F)cc1 | -60 | -12 | x | 1.6 | 59* | 0.4
Cn1nc(-c2ccc(N3CCOCC3)c(NS(=O)(=O)c3ccccc3)c2)c2ccccc2c1=O | 16 | -6 | -4 | 0.8 | 53* | 0.5
c1ccc(CCc2nn3c(C4COc5ccccc5O4)nnc3s2)cc1 (stereo not drawn) | 43 | 1 | 27 | 0.6 | 36 | 0.6
COc1ccc(Cl)cc1NC(=S)N1CCN(c2ccccn2)CC1 | -154 | -4 | x | 2.5* | 56* | 0.4
COc1c(C)cccc1C(=O)Nc1cc(-c2nn3c(C)nnc3s2)ccc1C | x | x | -9 | x | x | x
CCc1ccc(-c2nc(CN3CCC(C(=O)NCc4ccco4)CC3)c(C)o2)cc1 | 22 | 1 | 0 | 0.8 | 11 | 0.9
Cc1cccc(OCCn2c(-c3ccco3)nc3ccccc32)c1 | 46 | -10 | x | 0.5 | 48 | 0.5
CCCCCCNC(=O)Nc1ccccc1 | 56* | 23 | 17 | 0.4 | 96* | 0
Cc1cc(C(F)(F)F)nn1CC(=O)NCc1ccccc1 | -37 | 9 | -8 | 1.4 | 52* | 0.5
c1ccc(-c2nnc(N3CCN(c4ccccn4)CC3)c3ccccc23)cc1 | -31 | 0 | 28 | 1.3 | 68* | 0.3
Cc1cc(C)cc(N(CC(=O)NCc2ccco2)C(=O)CCC(=O)Nc2ccccn2)c1 | 24 | -4 | 3 | 0.8 | 61* | 0.4
CC(NC(=O)CCc1ccc(S(=O)(=O)NC2CCCCC2)cc1)c1ccccc1 (stereo not drawn) | 79* | 0 | x | 0.2 | 96* | 0
Cc1cccc(NC(=O)CS(=O)(=O)c2cn(C)c3ccccc23)c1 | -11 | 2 | 3 | 1.1 | 56* | 0.4
CC(C)C(=O)Nc1ncc(C(F)(F)F)cc1Cl | 7 | 2 | x | 0.9 | -8 | 1.1
COc1ccc(NC(=O)CSc2nc3ncccc3[nH]2)cc1OC | 41 | 8 | x | 0.6 | 8 | 0.9
CCOc1cc(NC(=O)C2CC2)c(OCC)cc1NC(=O)c1cccnc1 | 27 | x | -25 | 0.7 | 97* | 0
CCOC(=O)N1CCC(Nc2nc3ccccc3n3nnnc23)CC1 | 51* | -2 | 1 | 0.5 | 29 | 0.7
SMILES | CYP2C9 inh | Ecoli WT expand | tolC growth inh | CYP2C9 act | CYP2C19 inh | CYP2C19 activ
COc1ccc(C2=NOC3(CC(=O)N(c4ccc(C)cc4)C3=O)C2)c(OC)c1 (stereo not drawn) | 2 | -12 | -11 | 1 | -6 | 1.1
CCC(=O)OCCCCCCOc1ccc(C(=O)O)cc1 | -12 | -3 | x | 1.1 | 63* | 0.4
COc1ccc(OC)c(C2CC(=O)c3c([nH]c(C(=O)OCC4CCCO4)c3C)C2)c1 (stereo not drawn) | 66* | 1 | -2 | 0.3 | 36 | 0.6
Cc1ccc(NC(=S)NNC(=O)c2c([N+](=O)[O-])c(C)nn2C)cc1 | 3 | 3 | x | 1 | -27 | 1.3
CCNC(=O)CCCOc1ccc(Cl)cc1Cl | 38 | -1 | -4 | 0.6 | 83* | 0.2
Cc1ccc(O)c(C(=O)c2coc(=N)c(C(=O)NC(C)C)c2)c1 | -7 | 1 | x | 1.1 | 33 | 0.7
CCCCNC(=O)Cn1c(-c2ccc(OC)cc2)noc1=O | 35 | 6 | -23 | 0.7 | 65* | 0.3
CCCc1nc(SCC(=O)Nc2cc(C)on2)c2ccccc2n1 | 32 | -2 | -2 | 0.7 | 10 | 0.9
COc1ccc(CCNC(=O)CCN2C(=O)C3CC=CCC3C2=O)cc1OC (stereo not drawn) | x | 3 | -20 | x | x | x
Cn1nnnc1SCC(=O)Nc1cc(C(=O)O)cc(C(=O)O)c1 | 4 | -1 | x | 1 | 3 | 1
CCn1c(SCC(=O)c2[nH]c(C)c(C(C)=O)c2C)nnc1-c1ccncc1 | 8 | -3 | -10 | 0.9 | 66* | 0.3
N#CC1=C(N)Oc2n[nH]c(-c3cccs3)c2C1c1ccsc1 (stereo not drawn) | 16 | -2 | 98* | 0.8 | 3 | 1
CCOc1cc(CNc2ccc3c(c2)CCC3)ccc1O | 77* | 1 | x | 0.2 | 91* | 0.1
O=C(NCc1cccs1)C1CC(=O)N(c2ccccc2)C1 (stereo not drawn) | -14 | 2 | -20 | 1.1 | 22 | 0.8
COc1cc(/C=N/NC(=O)Nc2cccc3nsnc23)cc(OC)c1OC | 56* | -13 | x | 0.4 | 5 | 0.9
CCOc1ccccc1N1CCN(C(=O)c2cccc(-c3ccc(O)cc3)c2)CC1 | 87* | -5 | 20 | 0.1 | 74* | 0.3
COc1cc2cc3c(N)c(C(=O)Nc4sc(C)c(C)c4C#N)sc3nc2cc1OC | 18 | -3 | x | 0.8 | 4 | 1
CC1Cc2nc(SCC(=O)N3CCN(c4ccccc4)CC3)n(C)c(=O)c2S1 (stereo not drawn) | 71* | 8 | x | 0.3 | 67* | 0.3
COc1cc(NS(=O)(=O)c2ccc(NC(=O)COc3ccccc3Cl)cc2)nc(OC)n1 | 96* | -8 | 71* | 0 | 86* | 0.1
COc1ccc(OC)c(S(=O)(=O)Nc2cc(Cl)cc(Cl)c2)c1 | x | x | 2 | x | x | x
CCOC(=O)c1c(C)n(CC(O)c2ccccc2)c2ccc(O)cc12 (stereo not drawn) | 60* | 2 | 49 | 0.4 | 64* | 0.4
CCC1(N(C(C)=O)c2ccc(OC)cc2)C(=O)c2ccccc2C1=O | -18 | -2 | 1 | 1.2 | 6 | 0.9
Cc1cc(C(=O)O)c2ccccc2n1 | 10 | -4 | x | 0.9 | -10 | 1.1
CCOC(=O)Cc1csc(NC(=O)CC)n1 | 2 | 4 | -6 | 1 | -2 | 1
CCOC(=O)N1CCC(NC(=O)c2sc(-n3cccc3)nc2C)CC1 | -69 | -2 | -13 | 1.7 | 0 | 1
CC(C)COc1ccc(C(=O)OC2CC(C)(C)OCC2CN(C)C)cc1 (stereo not drawn) | 16 | 11 | -10 | 0.8 | 8 | 0.9
O=C(NCCc1csc(-c2ccccc2)n1)c1ccc(Br)o1 | 61* | 6 | x | 0.4 | 100* | 0

Screening data as filed in PubChem BioAssay.
